{
  "source": "ChEMBL document CHEMBL5357047",
  "about": "“The development of thymol-isatin hybrids as broad-spectrum antibacterial agents with potent anti-MRSA activity” (RSC Med Chem, 2024)",
  "key": {"Staphylococcus aureus [1]": {"test_system": "Staphylococcus aureus", "test": "Antibacterial activity against Staphylococcus aureus MTCC 740 assessed as inhibition of bacterial growth measured after 48 hrs by broth microdilution method", "type": "functional"}, "Staphylococcus aureus [2]": {"test_system": "Staphylococcus aureus", "test": "Bactericidal activity against Methicillin-resistant Staphylococcus aureus ATCC 33591 assessed as inhibition of bacterial growth measured after 48 hrs by agar plate method", "type": "functional", "summary_of_the_method": "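MBC: aliquots from microdilution wells without colour change subcultured on drug-free Mueller Hinton agar, 48 h at 37 °C aerobically. MBC is the lowest concentration with no visible growth. Triplicate.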"}, "[3]": {"test_system": "Staphylococcus epidermidis", "test": "Antibacterial activity against Staphylococcus epidermidis MTCC 435 assessed as inhibition of bacterial growth at 50 uM measured after 48 hrs by agar well diffusion method", "type": "functional", "details": "read-out: IZ"}, "Staphylococcus aureus [4]": {"test_system": "Staphylococcus aureus", "test": "Anti-biofilm activity against Methicillin-resistant Staphylococcus aureus assessed as biofilm substrate coverage at 1/2XMIC measured after 48 hrs by crystal violet staining based phase contrast microscopy (reference value: 81.43+/-3.57%)", "type": "functional"}, "Klebsiella pneumoniae [5]": {"test_system": "Klebsiella pneumoniae", "test": "Antibacterial activity against clinically isolated Klebsiella pneumoniae RBRJ024 assessed as inhibition of bacterial growth at 50 uM measured after 48 hrs by agar well diffusion method", "type": "functional", "details": "read-out: IZ"}, "Acinetobacter baumannii": {"test_system": "Acinetobacter baumannii", "test": "Antibacterial activity against clinically isolated Acinetobacter baumannii RBRJ027 assessed as inhibition of bacterial growth at 50 uM measured after 48 hrs by agar well diffusion method", "type": "functional", "details": "read-out: IZ"}, "Klebsiella pneumoniae [6]": {"test_system": "Klebsiella pneumoniae", "test": "Antibacterial activity against clinically isolated Klebsiella pneumoniae RBRJ019 assessed as inhibition of bacterial growth at 50 uM measured after 48 hrs by agar well diffusion method", "type": "functional", "details": "read-out: IZ"}, "Staphylococcus aureus [7]": {"test_system": "Staphylococcus aureus", "test": "Antibacterial activity against clinically isolated Staphylococcus aureus RBRJ010 assessed as inhibition of bacterial growth at 50 uM measured after 48 hrs by agar well diffusion method", "type": "functional", "details": "read-out: IZ"}, "[8]": {"target": "T1, 4,4'-diapophytoene synthase (Staphylococcus aureus) (UniProt A9JQL9)", "T1 sequence (whole entry)": "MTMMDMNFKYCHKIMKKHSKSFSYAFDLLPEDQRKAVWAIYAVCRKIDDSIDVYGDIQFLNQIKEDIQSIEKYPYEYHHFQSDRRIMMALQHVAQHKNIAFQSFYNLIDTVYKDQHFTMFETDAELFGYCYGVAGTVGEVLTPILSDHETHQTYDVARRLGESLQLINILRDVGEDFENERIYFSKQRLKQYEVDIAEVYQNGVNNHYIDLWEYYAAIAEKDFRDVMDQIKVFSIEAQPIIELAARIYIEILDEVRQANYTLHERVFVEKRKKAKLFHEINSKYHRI", "test": "Inhibition of CrtM in Methicillin-resistant Staphylococcus aureus assessed as inhibition of staphyloxanthin production by measuring reduction in 4,4'-diapophytoene level at 1/4XMIC measured after 24 hrs by spectroscopic analysis", "summary_of_the_method": "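Cells pelleted, PBS-washed, extracted overnight in methanol at 37 °C. Supernatant absorbance read at 462 nm (staphyloxanthin), 286 nm (4,4′-diapophytoene), 435 nm (4,4′-diaponeurosporene) or 455 nm (4,4′-diaponeurosporenic acid). % inhibition = (control − treated)/control × 100.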"}, "Staphylococcus aureus [9]": {"test_system": "Staphylococcus aureus", "test": "Antibacterial activity against Methicillin-resistant Staphylococcus aureus infected in Galleria mellonella assessed as larva's survial rate at 2.5 mg/kg measured after 24 to 48 hrs", "type": "functional", "details": "time 24-48 hrs", "summary_of_the_method": "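Galleria mellonella larvae (0.2–0.4 g, 10 per group) injected in the last proleg with MRSA at 5 × 10^8 ± 0.2 cells per larva, then given 2.5, 5 or 10 mg kg−1. Controls: untreated, PBS, and PBS + 2% DMSO vehicle. Held at 37 °C and checked every 12 h; larvae that were black and unresponsive counted dead. Bacterial burden by CFU at 0, 24 and 48 h.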"}, "Staphylococcus aureus [10]": {"test_system": "Staphylococcus aureus", "test": "Bactericidal activity against clinically isolated Methicillin-resistant Staphylococcus aureus assessed as inhibition of bacterial growth measured after 48 hrs by agar plate method", "type": "functional"}},
  "data": [
    {"smiles": "Cc1ccc(C(C)C)c(OCc2cn(CCCN3C(=O)C(=O)c4ccccc43)nn2)c1", "values": [
      {"measurement": "MIC", "setting": "Staphylococcus aureus [1]", "value": 1.9, "unit": "µM"},
      {"measurement": "MBC", "setting": "Staphylococcus aureus [2]", "value": 7.8, "unit": "µM"},
      {"measurement": "zone of inhibition at 50 µM", "setting": "[3]", "value": 25.5, "unit": "mm"},
      {"measurement": "Activity", "setting": "Staphylococcus aureus [4]", "value": 19.12, "unit": "%"},
      {"measurement": "zone of inhibition at 50 µM", "setting": "Klebsiella pneumoniae [5]", "value": 21.2, "unit": "mm"},
      {"measurement": "zone of inhibition at 50 µM", "setting": "Acinetobacter baumannii", "value": 18.3, "unit": "mm"},
      {"measurement": "zone of inhibition at 50 µM", "setting": "Klebsiella pneumoniae [6]", "value": 20.2, "unit": "mm"},
      {"measurement": "zone of inhibition at 50 µM", "setting": "Staphylococcus aureus [7]", "value": 27.1, "unit": "mm"},
      {"measurement": "inhibition", "setting": "[8]", "value": 86, "unit": "%"},
      {"measurement": "Activity", "setting": "Staphylococcus aureus [9]", "value": 80, "unit": "%"},
      {"measurement": "MBC", "setting": "Staphylococcus aureus [10]", "value": 3.9, "unit": "µM"}
    ]}
  ]
}
